The nature of series [1]: Inhibition of Escherichia coli DNA polymerase 3 beta assessed as inhibition of 5-carboxyfluorescein-QLDLF binding by fluorescence polarization-based competition assay. Summed up:
(§1)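 Competition fluorescence polarization with E. coli sliding clamp and tracer 5-carboxyfluorescein-QLDLF (Kd 70 nM). Inhibition of tracer binding plotted against inhibitor concentration. IC50 converted to Ki using the Kenakin correction for ligand depletion.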
(Polarisation of emitted light reports the rotation of a fluorescent probe.)

Series [2] concerns Escherichia coli. The series is described as follows: Antibacterial activity against Escherichia coli DH5[alpha] after 24 hrs by broth microdilution method. Format: functional. Summed up: (§2)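 CLSI broth microdilution in cation-adjusted Mueller Hinton II broth. Overnight cultures diluted to 5 × 10⁴ CFU/mL. Compounds from 100 mM DMSO stocks, serially 2-fold diluted. OD read at 595 nm before and after 24 h at 37 °C. MIC taken as lowest concentration with background-subtracted OD <0.1. Controls: medium blank, DMSO vehicle, antibiotic.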
(In general: In broth dilution the organism is exposed to a series of concentrations in liquid medium.)

For a further series, the system named is Acinetobacter baylyi. The series is described as follows: Antibacterial activity against Acinetobacter baylyi ADP1 after 24 hrs by broth microdilution method. As to conditions: ADP1, 24 h. Format: functional. Summed up: as §2
In the next series the test system is Bacillus subtilis. The series is described as follows: Antibacterial activity against Bacillus subtilis SU5 after 24 hrs by broth microdilution method. The class given is functional. As to conditions: SU5, 24 h. Summed up: as §2
The subject of another series is Staphylococcus aureus. The series is described as follows: Antibacterial activity against Staphylococcus aureus NCTC 8325 after 24 hrs by broth microdilution method. Format: functional. As to conditions: NCTC 8325, 24 h. Summed up: as §2
Series [3] deals with Escherichia coli. The series is described as follows: Inhibition of Escherichia coli DNA polymerase 3 beta assessed as inhibition of M13 ssDNA replication at 250 uM after 60 mins by agarose gel electrophoresis-UV transilluminator analysis in presence of polymerase 3 alpha and reconstituted clamp loader complex gamm3-delta-delta'. Summed up:
(§3)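 Reconstituted replication of 3 nM RNA-primed M13 ssDNA in 20 mM Tris-HCl pH 7.6, 10 mM MgCl2, 0.8 mM ATP, 8.4 mM DTT, 0.6 mM each dNTP, 120 mM NaCl, with 211 nM Pol III α, 700 nM SSB tetramer, 210 nM β dimer, 42 nM γ3δδ′. Compounds added at 0 °C, final 3.4% DMSO. Run 60 min at 30 °C, quenched with EDTA/SDS, products resolved on 0.7% agarose, SYBR Gold stained, viewed by UV.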

Series [4] can be described thus: Distribution coefficient, log D of the compound at pH 7.2. The class given is physicochemical. As to conditions: octanol/water.
Series [5] concerns Escherichia coli. The series can be described thus: Inhibition of Escherichia coli DNA polymerase 3 beta assessed as inhibition of 5-carboxyfluorescein-QLDLF binding at <1 mM by fluorescence polarization-based competition assay. Summed up:
as §1

The subject of series [6] is Escherichia coli. The series can be described thus: Inhibition of Escherichia coli DNA polymerase 3 beta assessed as inhibition of M13 ssDNA replication at 500 to 1000 uM after 60 mins by agarose gel electrophoresis-UV transilluminator analysis in presence of polymerase 3 alpha and reconstituted clamp loader complex gamm3-delta-delta'. Summed up: as §3

Converted amounts (≈) assume the structure as drawn. The source made the active and inactive calls. The rule behind the calls is not given here.

Usually IC50 stands for the point on the concentration scale where inhibition reaches its midpoint. Usually MIC stands for the lowest concentration that inhibits growth of the organism. The low end stands for greater potency, the high end for weaker potency. `COC(=O)[C@@H]1CCCc2c1[nH]c1ccc(Cl)cc21`: in series [1], the IC50 was above 1000 µM. The MIC amounted to 156 µM (≈ 41.1 µg/mL) against Escherichia coli [2], 78 µM (≈ 20.6 µg/mL) against Acinetobacter baylyi, 78 µM (≈ 20.6 µg/mL) in the series on Bacillus subtilis and 156 µM (≈ 41.1 µg/mL) against Staphylococcus aureus.

A word on the Ki: it is the equilibrium dissociation constant of an inhibitor or competing ligand from its target. What is called logD is the decadic logarithm of the distribution of all forms, ionised or not, between an organic phase and buffer at a given pH. For `O=C(O)[C@@H]1CCCc2c1[nH]c1ccc(Cl)cc21`, the IC50 in series [1] came out at 115 µM. Besides, the Ki in series [1] is 64 µM. Also, in the series on Escherichia coli [3], the inhibition entry was “Active”. The minimal inhibitory concentration (MIC) worked out at 313 µM (≈ 78.2 µg/mL) with Escherichia coli [2], 313 µM (≈ 78.2 µg/mL) against Acinetobacter baylyi, 156 µM (≈ 39 µg/mL) with Bacillus subtilis and 156 µM (≈ 39 µg/mL) with Staphylococcus aureus. In addition, in [4] (read-out: logD), the logD came out at 0.36.

Take `O=[N+]([O-])c1ccc2[nH]ccc2c1`: the inhibition entry in the series with Escherichia coli [5] was “inactive”.

For `NC(=O)c1ccc(F)c(F)c1`, the inhibition entry in the series with Escherichia coli [5] is “inactive”.

With `CCOC(=O)[C@@H]1CCCc2c1[nH]c1ccc(Cl)cc21`, the IC50 in [1] is 899 µM. The Ki in series [1] came to 499 µM. Besides, the MIC against Escherichia coli [2] is 78 µM (≈ 21.7 µg/mL); in the series on Acinetobacter baylyi it was 156 µM (≈ 43.3 µg/mL); in the series on Bacillus subtilis, 78 µM (≈ 21.7 µg/mL); with Staphylococcus aureus it was 78 µM (≈ 21.7 µg/mL). Also, in [4] (read-out: logD), the logD is 4.44.

For the molecule `Clc1ccc2c(c1)c1ccccc1n2CC1CO1` (centres undefined), in [1], the IC50 stood at 358 µM and the Ki came to 199 µM. Further, in the series on Escherichia coli [6], the inhibition result was “Active”. In [4], this molecule showed a logD of 4.93.

As to `O=C1Nc2ccc(Cl)cc2C1=O`, in the series on Escherichia coli [5], the inhibition result is “inactive”.

Take `O=[N+]([O-])c1ccc2cn[nH]c2c1`: the inhibition result in the series on Escherichia coli [5] is “inactive”.

As for `O=C(O)c1ccc(-c2ccc(F)cc2)cc1`, the IC50 in [1] was found to be 504 µM. Moreover, the Ki in series [1] was found to be 280 µM. Further, in the series with Escherichia coli [6], the inhibition result was “Active”. Moreover, the MIC against Escherichia coli [2] was 2500 µM (≈ 541 µg/mL); against Acinetobacter baylyi, 5000 µM (≈ 1080 µg/mL); in the series on Bacillus subtilis, 2500 µM (≈ 541 µg/mL); in the series on Staphylococcus aureus it was 5000 µM (≈ 1080 µg/mL). In addition, the logD in [4] (read-out: logD) is -3.17.

Turning to `O=C(O)c1cc2[nH]c3c(c2cc1Cl)CCCC3`, the half-maximal inhibitory concentration (IC50) in series [1] was 389 µM. The Ki in [1] amounted to 216 µM. Moreover, the inhibition entry in the series on Escherichia coli [6] is “Active”. Moreover, the MIC amounted to 2500 µM (≈ 624 µg/mL) with Escherichia coli [2], 5000 µM (≈ 1250 µg/mL) in the series on Acinetobacter baylyi, 2500 µM (≈ 624 µg/mL) in the series with Bacillus subtilis and 2500 µM (≈ 624 µg/mL) against Staphylococcus aureus. Moreover, in [4] (read-out: logD), the logD is -0.48.

The record behind these values is ChEMBL document CHEMBL3232766, “Discovery of lead compounds targeting the bacterial sliding clamp using a fragment-based approach” (J Med Chem, 2014).
